Results gathered from unrelated publications.
Lines come from different studies, so protocols differ.
CDK3 with cyclin E: Cyclin-dependent kinase 3, with cyclin E (CDK3, Homo sapiens, UniProt Q00526)
CDK3: Cyclin-dependent kinase 3 (CDK3, Homo sapiens, UniProt Q00526)
CDK3 with cyclin E1: Cyclin-dependent kinase 3, with cyclin E1 (CDK3, Homo sapiens, UniProt Q00526)

| SMILES | target | observed | mode | method | tested at | measurement | value |
| --- | --- | --- | --- | --- | --- | --- | --- |
| CC(C)(O)[C@H]1CC[C@H](Nc2ccc3ncc(-c4cccc(C(F)(F)F)c4)n3n2)CC1 | CDK3 with cyclin E | enzyme activity | inhibitor |  | 1 µM | remaining activity | 105% |
| COc1cc(Cl)c(C(=O)N[C@@H](CN[C@H]2CC[C@@H](N)CC2)Cc2ccc(C#N)cc2)cc1-c1ccc(CN[C@H](C)c2ccc(C)cc2)o1 | CDK3 with cyclin E | enzyme activity | inhibitor |  | 1 µM | remaining activity | 99% |
| NS(=O)(=O)c1cc(NC(=O)Cc2ccccc2)ccc1Oc1cccc(Cl)c1 | CDK3 | cell-free assay |  | competition with immobilised ligand | 1 µM | remaining binding | 92% |
| Cc1sc(C(=O)NC2COC2)cc1-n1cc(NC(=O)Nc2c(F)cccc2Cl)cn1 | Cyclin-dependent kinase 3, with cyclin E2 (CDK3, Homo sapiens, UniProt Q00526) | enzyme activity | inhibitor |  | 10 µM | remaining activity | 103% |
| NS(=O)(=O)c1cc(NC(=O)C2(c3ccccc3Cl)CC2)ccc1Oc1cccc(Cl)c1 | CDK3 | cell-free assay |  | competition with immobilised ligand | 1 µM | remaining binding | 90% |
| CCCS(=O)(=O)Nc1ccc(F)c(C(=O)c2c[nH]c3ncc(-c4ccc(Cl)cc4)cc23)c1F | CDK3 with cyclin E | enzyme activity | inhibitor |  | 1 µM | inhibition | < 10% |
| O=C1NC(=O)c2cc(Nc3ccc(F)cc3)c(Nc3ccc(F)cc3)cc21 | CDK3 with cyclin E | cell-free assay |  |  | 0.5 µM | remaining signal | 98.9% |
| CN1CC(Oc2cnc(C#N)cc2-c2ccn3nc(NC(=O)C4CC4)cc3c2)C1 | CDK3 with cyclin E | enzyme activity | inhibitor |  | 1 µM | inhibition | 4% |
| CO[C@@H](C)c1c(Nc2ccc([C@@H](N(C)C(=O)C3CCS(=O)(=O)CC3)C(F)(F)F)cc2)cnc2cc(Cl)nn12 | CDK3 | cell-free assay |  | competition with immobilised ligand | 1 µM | remaining binding | 88% |
| CCN(CC)CCNC(=O)c1c(C)[nH]c(/C=C2\C(=O)Nc3ccc(F)cc32)c1C | CDK3 with cyclin E | enzyme activity | inhibitor |  | 0.3 µM | inhibition | 1% |
| Oc1cccc(-c2nc(N3CCOCC3)c3oc4ncccc4c3n2)c1 | CDK3 with cyclin E | cell-free assay |  |  | 0.5 µM | remaining signal | 93.9% |
| CC(C)(C)c1nc(-c2cccc(NS(=O)(=O)c3c(F)cccc3F)c2F)c(-c2ccnc(N)n2)s1 | CDK3 with cyclin E1 | enzyme activity | inhibitor | radiometric | 1 µM | remaining activity | 103% |
| O=C(Nc1cnn(-c2csc(C(=O)NC3COC3)c2)c1)Nc1ccccc1Cl | CDK3 with cyclin E | enzyme activity | inhibitor |  | 5 µM | remaining activity | 107% |
| COc1cc(-c2cn(C3CCc4c(F)cccc4N(CC(F)(F)F)C3=O)nn2)ccc1-n1cnc(C)c1 (stereo not drawn) | CDK3 | cell-free assay |  | competition with immobilised ligand | 1 µM | remaining binding | 100% |
| O=C(CSc1nc2nccnc2c(=O)n1CCc1ccccc1)Nc1nccs1 | CDK3 with cyclin E1 | enzyme activity | inhibitor |  | 10 µM | inhibition | -19% |
| CNC(=O)c1cc(Oc2ccc(NC(=O)Nc3ccc(Cl)c(C(F)(F)F)c3)cc2)ccn1 | CDK3 with cyclin E | enzyme activity | inhibitor |  | 10 µM | inhibition | 0% |
| CC(C)c1ccc(NC(=O)c2cccs2)c(-c2nc3ccccc3[nH]c2=O)c1 | CDK3 with cyclin E | enzyme activity | inhibitor |  | 1 µM | activity vs control | 109% |
| CN(C)CC#Cc1ccc(OCCCc2sc(N3CCc4cccc(C(=O)Nc5nc6ccccc6s5)c4C3)nc2C(=O)O)c(F)c1 | CDK3 | cell-free assay |  | competition with immobilised ligand | 1 µM | remaining binding | 68% |
| Nc1ncnc2occ(-c3ccc(NC(=O)Nc4cc(C(F)(F)F)ccc4F)cc3)c12 | CDK3 | cell-free assay | inhibitor |  | 20 µM | remaining signal | 0.05% |
| Cc1ccc(Nc2nccc(N(C)c3ccc4c(C)n(C)nc4c3)n2)cc1S(N)(=O)=O | CDK3 with cyclin E | enzyme activity | inhibitor |  | 10 µM | inhibition | 8% |
| CCCCN(CCCC)C(=O)CN1C[C@H](c2cc(OC)c3c(c2)OCO3)[C@@H](C(=O)O)[C@@H]1CC(C)(C)CCC | CDK3 | cell-free assay |  | competition with immobilised ligand | 1 µM | remaining binding | 100% |
| CC(C)(C)c1nc2c(s1)c1nc(N)ncc1c1ccc(NS(=O)(=O)c3c(F)cccc3F)c(F)c12 | Cyclin-dependent kinase 3, with cyclin C (CDK3, Homo sapiens, UniProt Q00526) | enzyme activity | inhibitor | radiometric | 1 µM | remaining activity | 97% |
| O=C(Nc1cnn(-c2csc(C(=O)NC3COC3)c2)c1)Nc1c(F)cccc1Cl | CDK3 with cyclin E | enzyme activity | inhibitor |  | 5 µM | remaining activity | 92.2% |
| CN(C)c1ncnc(-c2ccc3nc(Nc4cc(CN5CCN(C(=O)CC(F)(F)F)CC5)ccn4)[nH]c3c2)c1Cl | CDK3 | cell-free assay |  | competition with immobilised ligand | 1 µM | remaining binding | 86% |
